# The list is not random: actives were taken first. Their share in the collection is about 2.6%.
# miR-122 sensor = miR-122 inhibition in Huh7 cells; AID 602342; actives 0.3% (n = 340,000); Huh7 miR-122 Renilla luciferase sensor, 48 h; neutral wells = 0, positive control = 100; activation (reporter increase), % at 12.5 µM;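 active means mean replicate activation score at least 90 and every replicate individually at or above 90; inconclusive means only one of the two criteria met; inactive means neither criterion met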;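 further: higher luciferase means less miR-122 activity so hits act as miR-122 inhibitors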
# DENV2 CPE rescue = inhibitors of DENV2 cytopathic effect. DENV2-infected cells, cytopathic effect rescue, plate reader. CPE inhibition, % at 9.99 µM. actives 1.7% (n = 350,000). AID 651640; in the data active means CPE inhibition above about 20%, passing the limit was not always enough; inconclusive means no clear call, values can overlap the other calls; tested in BHK-21 cells
# E-selectin induc = E-selectin induction on HUVECs; P16581; HUVEC E-selectin immunofluorescence imaging; normalized: neutral wells 0, TNF-alpha wells 100; activation, % at 7.58 µM; actives 0.37% (n = 260,000);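 active means mean E-selectin-positive cell signal at least 10% of the positive control, reached in at least 60% of replicates, without over 20% cell loss; inconclusive means no rule given, readout overlaps actives, possibly toxicity-flagged; inactive means the rest, including those meeting only one limit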
#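 Assay system: HUVEC primary endothelial cells. Input: 3,000 HUVEC seeded per well. Doses: one compound dose added by pin transfer. Read-out basis: % PE-positive cells. Benchmarks: TNF-alpha high, DMSO low. Detection: immunofluorescence imaging. Buffer or medium: EGM-2, gelatin.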
# INS-1E GSIS act = primary screen for activators of insulin secretion dependent on glucose, INS-1E cells, GLuc reporter luminescence | INS-1E GLuc reporter insulin secretion, 2-3 h | activation, % at 16.6 µM | actives 0.61% (n = 370,000);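 active means lowest replicate activation of at least 40%, so every replicate reaches that level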
# ERAP1 HTS inh = blocks human ERAP1 aminopeptidase activity. Q9NZ08. recombinant ERAP1, Leu-AMC fluorescence, 60 min. inhibition, % at 10.7 µM. actives 0.15% (n = 340,000);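 active means mean replicate inhibition of at least 30%, or all replicates individually reaching that 30% level; inactive means mean below 30% and not every replicate reaching it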
# CFTR F508del cor = CFTR F508del correction in bronchial cells; CFBE cells, YFP halide quenching; stimulated with forskolin plus potentiator P3; % fluorescence drop versus neutral controls; activity (quench increase), % at 7.58 µM; actives 0.36% (n = 350,000);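 active means mean added fluorescence quench of at least 8% versus neutral control, with both replicates also reaching 8%; inconclusive means only one of the mean or replicate conditions met; inactive means mean below 8% and not both replicates reaching 8%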;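 further: cells transiently co-express mutant CFTR-F508del with the halide-sensitive YFP; corrector assay measuring rescue of mutant channel to the surface after 24 h compound exposure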
# A number is an active result; – = inactive; ? = inconclusive; · = no result shown; [ ] = dose if it differs, or a comment.
SMILES,miR-122 sensor,DENV2 CPE rescue,E-selectin induc,INS-1E GSIS act,ERAP1 HTS inh,CFTR F508del cor
C/C=C/c1ccc([C@@H]2[C@H](CO)N(C(=O)C3CCCC3)C23CN(C(=O)NC(C)C)C3)cc1,·,–,–,–,–,–
COCC#Cc1ccc2c(c1)O[C@H](CN(C)S(=O)(=O)c1ccc(OC)cc1)[C@H](C)CN([C@H](C)CO)S2(=O)=O,120[16.7 µM],–,–,–,–,–
CN1C(=O)c2cc(NC(=O)Nc3ccc(Cl)cc3)ccc2OC[C@H]2O[C@H](CC(=O)NCCN3CCCCC3)CC[C@H]21,–,–,–,–,–,–
CN1C(=O)c2cc(NC(=O)Cc3cccs3)ccc2OC[C@H]2O[C@H](CC(=O)NCC3CCCCC3)CC[C@@H]21,–,–,–,–,–,–
CC(=O)N1C[C@H]2[C@@H](c3ccccc31)[C@@H](CO)N2C(=O)CC1CC1,–,–,–,–,–,–
O=C(C1CCOCC1)N1CC[C@@H]2[C@H](CO)Nc3ccc(-c4cccc(F)c4)cc3[C@@H]21,–,?,–,–,–,–
CCCC(=O)Nc1ccc2c(c1)C(=O)N(C)C[C@@H](OC)[C@@H](C)CN(C(=O)c1ccccc1F)[C@H](C)CO2,–,–,–,–,–,–
O=C1NC(=Nc2cccc(O)c2)S/C1=C\c1cccnc1,·,–,–,–,·,–
C[C@@H]1CCCCO[C@@H](CN(C)S(=O)(=O)c2ccc(Cl)cc2)[C@@H](C)CN([C@@H](C)CO)C(=O)c2cc(NS(C)(=O)=O)ccc2O1,–,–,–,–,–,–
COCC(=O)Nc1ccc2c(c1)C(=O)N(C)[C@H]1CC[C@@H](CC(=O)NCc3ccccc3Cl)O[C@@H]1CO2,–,–,–,–,·,–
C[C@@H]1CN([C@H](C)CO)C(=O)c2cc(N(C)C)ccc2O[C@@H](C)CCCCO[C@@H]1CN(C)C(=O)Nc1ccc(C(F)(F)F)cc1,–,–,–,–,–,–
Cc1nc2cc(Br)ccc2c(=O)n1Cc1cccc(O)c1,·,–,·,·,–,–
Cc1ccc(C(=O)c2sc(Nc3ccccc3)c(C#N)c2N)cc1,·,·,·,42.7,·,·
CCc1csc(N2[C@H](C#N)[C@H](c3ccc(-c4ccc(F)cc4)cc3)[C@@H]2CO)n1,·,–,–,–,–,–
C[C@H](CO)N1C[C@H](C)[C@H](CN(C)C(=O)c2ccc3c(c2)OCO3)Oc2cc(C#Cc3ccccc3F)ccc2S1(=O)=O,–,–,–,–,–,8.8
C[C@@H]1CN([C@H](C)CO)S(=O)(=O)c2ccc(-c3ccc(C#N)cc3)cc2O[C@H]1CN(C)Cc1ccccn1,·,–,–,–,·,12
CCCc1cc(=O)oc2c(CN(CC)CC)c(O)c(Cl)cc12,–,–,–,–,189,–
C[C@@H]1CN([C@@H](C)CO)S(=O)(=O)c2ccc(-c3ccncc3)cc2O[C@H]1CN(C)C(=O)CC1CC1,–,85,–,–,–,–
CNC[C@H]1OCCCC[C@H](C)Oc2ccc(NS(=O)(=O)c3ccc(C)cc3)cc2C(=O)N([C@@H](C)CO)C[C@@H]1C,–,–,–,–,–,–
C[C@H](NC(=O)C[C@@H]1CC[C@@H](NC(=O)Cc2ccccn2)[C@H](CO)O1)c1ccccc1,–,–,–,–,–,–
C[C@@H]1CN([C@@H](C)CO)C(=O)c2c(c3ccccc3n2C)-c2ccccc2CO[C@H]1CN(C)Cc1cccc(O)c1,·,25,–,–,–,–
Cc1cc(C)nc(N2CCCC(C(=O)NCc3ccc4c(c3)OCO4)C2)n1 (stereo unspecified),·,–,–,–,–,–
COc1ccc2c(c1)CCc1cc(C(=O)O)sc1-2,–,–,–,64.9,–,–
COc1ccc(NS(=O)(=O)c2cc(C)ccc2OC)cc1OC,95,·,·,·,·,·
CCOC(=O)c1[nH]c(C)c(C(=O)OCC(=O)N2CC(=O)Nc3ccccc32)c1C,–,71,–,–,–,–
SMILES,miR-122 sensor,DENV2 CPE rescue,E-selectin induc,INS-1E GSIS act,ERAP1 HTS inh,CFTR F508del cor
CC(C)CCNC(=O)[C@H](CSCc1ccccc1)N1Cc2ccccc2C1=O,–,–,·,–,–,–
COC(=O)[C@H](CC(C)C)NC(=O)CC[C@H]1O[C@@H](n2cc(C)c(=O)[nH]c2=O)C[C@@H]1O,–,70,–,–,–,–
CN1CCN(C(=O)C[C@@H]2CC[C@H]3[C@@H](COC[C@H](O)CN3S(=O)(=O)c3cccc(Cl)c3)O2)CC1,–,–,–,–,–,–
O=C(C1CCC1)N1CC2(C1)[C@H](c1ccccc1)[C@@H](CO)N2CC1CCCC1,·,–,–,–,–,–
O=C(CNc1ccccc1)N/N=C/c1ccc2c(c1)OCCO2,·,·,·,–,·,·
CC(C)(C)CNC(=O)c1cccc2c1C(=O)c1ccc(N3CCCC3)cc1S2(=O)=O,–,29,–,–,–,–
CCOC(=O)c1cc(NC(=O)c2cnccn2)cc(C(=O)OCC)c1,–,·,·,85.8,·,·
Cc1ccc(C2CN(C)C3(C(=O)Nc4ccccc43)C23COc2ccccc2C3=O)cc1 (stereo unspecified),295.3,·,·,·,·,·
CCC1=Nc2cc(C(=O)NCc3ccco3)ccc2Sc2ccc(C)cc21,118.9,?,·,·,–,·
C[C@H](CO)N1C[C@H](C)[C@@H](CN(C)S(C)(=O)=O)Oc2cc(-c3ccccc3)ccc2S1(=O)=O,–,–,–,–,–,–
CCC(=O)Nc1ccc2c(c1)C(=O)N(C)C[C@@H](OC)[C@@H](C)CN(Cc1ccccn1)[C@@H](C)CO2,–,·,–,–,–,–
CCC(=O)N1CC2(C1)[C@H](c1ccccc1)[C@@H](CO)N2Cc1cccc(Cl)c1,·,–,–,–,–,–
O=C1c2cccc3c(O)ccc(c23)C(=O)N1Cc1ccco1,–,24.2,–,–,–,26.7
CC(C)Cc1nc2n[nH]c(N)c2c2c1COC(C)(C)C2,–,·,·,80,·,·
Nc1[nH]c(C(=O)c2ccc(Br)cc2)c(-c2ccc(Cl)cc2)c1C(=O)NCCc1c[nH]c2ccccc12,·,44.0,–,–,–,–
COc1ccc(S(=O)(=O)Nc2ccc3c(c2)CC(=O)N([C@H](C)CO)C[C@H](C)[C@H](CN(C)C(=O)Nc2ccc(F)cc2)O3)cc1,–,–,–,–,·,–
CC(C)(C)N1NC2(CCCCC2)NC1=S,–,–,–,·,–,–
C[C@@H]1CN([C@@H](C)CO)C(=O)c2cc(NC(=O)Nc3cccc4ccccc34)ccc2O[C@@H](C)CCCCO[C@H]1CN(C)CC1CCCCC1,–,28,–,–,–,–
Cc1cc(NC(=O)CSc2nc3c(sc4ccccc43)c(=O)n2CCCN2CCOCC2)n[nH]1,178.3,·,·,–,–,·

# Source: PubChem (Broad Institute)
